# Published values from different studies.
# HTR3A: 5-hydroxytryptamine receptor 3A (HTR3A, Homo sapiens, UniProt P46098)
# LATS1: Serine/threonine-protein kinase LATS1 (LATS1, Homo sapiens, UniProt O95835)
# KMT5A: N-lysine methyltransferase KMT5A (KMT5A, Homo sapiens, UniProt Q9NQR1)
# PRKCB: Protein kinase C beta type (PRKCB, Homo sapiens, UniProt P05771)
SMILES,target,observed,action,technique,cell line,concentration,inhibition [%]
Oc1cccc(Nc2nc(-c3ccc(F)cc3F)cs2)c1,HTR3A,ligand displacement,,radioligand,,10 µM,0.9
CCN(CC)CCNC(=O)c1c(C)[nH]c(/C=C2\C(=O)Nc3ccc(F)cc32)c1C,"cAMP-dependent protein kinase catalytic subunit alpha (PRKACA, Bos taurus, UniProt P00517)",enzyme activity,inhibitor,,,10 µM,1
Cn1cnc(Br)c1C1=CN(c2ncnc3[nH]cnc23)CCS1,LATS1,enzyme activity,inhibitor,radiometric,,2 µM,97.3
Ic1cccc2cnccc12,"Nicotinamide phosphoribosyltransferase (NAMPT, Homo sapiens, UniProt P43490)",enzyme activity,inhibitor,,,10 µM,-2
Cc1cc(-c2ccc(/N=N/c3ccc4c(S(=O)(=O)O)cc(S(=O)(=O)O)c(N)c4c3O)c(C)c2)ccc1/N=N/c1ccc2c(S(=O)(=O)O)cc(S(=O)(=O)O)c(N)c2c1O,KMT5A,cell-free assay,,,,10 µM,78
COc1ccc(C(=O)c2coc3c2C(=O)C(=O)C(Cl)=C3)cc1,"Peptide deformylase, mitochondrial (Homo sapiens, UniProt Q9HBH1)",enzyme activity,inhibitor,,,100 µM,≥ 100
Cn1cncc1C1=CN(c2ncnc3[nH]cnc23)CCS1,LATS1,enzyme activity,inhibitor,radiometric,,2 µM,96.1
O=C(c1ccc(F)cc1)N(Cc1ccccc1)C1CCCCC1,HTR3A,ligand displacement,,,,10 µM,-1
O=C(Oc1cc(O)cc2c1C[C@@H](OC(=O)c1cc(O)c(O)c(O)c1)[C@@H](c1cc(O)c(O)c(O)c1)O2)c1cc(O)c(O)c(O)c1,KMT5A,cell-free assay,,,,10 µM,6
CCCCCCCCCCCCCCCc1cccc(O)c1C(=O)O,"Histone acetyltransferase p300 (EP300, Homo sapiens, UniProt Q09472)",enzyme activity,inhibitor,fluorescence,,52 µM,~60
O=C(O)CCCCCCCCCCCC[C@@H]1C=CCC1,KMT5A,cell-free assay,,,,10 µM,-10
CN(C)C1CCN(CC#Cc2nn(C3CCCC3)c3nc(NCc4ccccc4)ncc23)C1 (stereo not shown),"cAMP-dependent protein kinase catalytic subunit alpha (PRKACA, Homo sapiens, UniProt P17612)",enzyme activity,inhibitor,FRET,,10 µM,12
CSc1nc(C)c(-c2ccnc(Nc3ccc(N4CCOCC4)cc3)c2)[nH]1,PRKCB,enzyme activity,inhibitor,,,10 µM,1.3
COc1cc(-c2cc(-c3ccc(N4CCNCC4)cc3)cnc2N)cc(OC)c1OC,"Tyrosine-protein kinase ABL1 (ABL1, Homo sapiens, UniProt P00519, E255K)",enzyme activity,inhibitor,,,1 µM,94
CNC(=O)c1cc(Oc2ccc(NC(=O)Nc3ccc(Cl)c(C(F)(F)F)c3)cc2)ccn1,PRKCB,enzyme activity,inhibitor,,,10 µM,-3
CN(C)c1ccc(C(=C2C=CC(=[N+](C)C)C=C2)c2ccc(N(C)C)cc2)cc1,KMT5A,cell-free assay,,,,10 µM,97
COc1cc2ncnc(Nc3ccc(Oc4ccccc4)c(C)c3C)c2cc1OC,PRKCB,enzyme activity,inhibitor,,,1 µM,9
O=C1C=C2CC3(O)COc4c(ccc(O)c4O)C3=C2C=C1O (stereo not shown),KMT5A,cell-free assay,,,,10 µM,8
COc1cc(NC(C)=O)c(Cl)cc1C(=O)Nc1nccs1,"Androgen receptor (AR, Homo sapiens, UniProt P10275)",cell-free assay,,,,10 µM,-19.5
O=C(O)c1cc(O)c2c(c1)[C@H]([C@H]1c3cc(C(=O)O)cc(O)c3C(=O)c3c(O[C@@H]4O[C@H](CO)[C@@H](O)[C@H](O)[C@H]4O)cccc31)c1cccc(O[C@@H]3O[C@H](CO)[C@@H](O)[C@H](O)[C@H]3O)c1C2=O,KMT5A,cell-free assay,,,,10 µM,23
CCN1CCN(Cc2ccc(NC(=O)c3ccc(C)c(/C=C/c4cnc5[nH]ccc5c4OC)c3)cc2C(F)(F)F)CC1,"Serine/threonine-protein kinase greatwall (MASTL, Homo sapiens, UniProt Q96GX5)",target engagement in cells,inhibitor,chemoproteomics,A-375,0.5 µM,0.239
O=C1c2c(O)cccc2Cc2cccc(O)c21,KMT5A,cell-free assay,,,,10 µM,19
CCN(c1cc(C#CCN2CCOCC2)cc(C(=O)NCc2c(C)cc(C)[nH]c2=O)c1C)[C@H]1CC[C@H](N(C)CCOC)CC1,"Protein arginine N-methyltransferase 6 (PRMT6, Homo sapiens, UniProt Q96LA8)",enzyme activity,inhibitor,,,1 µM,6
Cc1ccc(Nc2nccc(N(C)c3ccc4c(C)n(C)nc4c3)n2)cc1S(N)(=O)=O,"cAMP-dependent protein kinase catalytic subunit alpha (PRKACA, Bos taurus, UniProt P00517)",enzyme activity,inhibitor,,,0.3 µM,-7
O=c1c(-c2cc(O)c(O)c(O)c2)coc2cc(O)c(O)c(O)c12,KMT5A,cell-free assay,,,,10 µM,9
